# According to ChEMBL document CHEMBL4665875, “Synthesis, biological evaluation and in silico modeling of novel pan-genotypic NS5A inhibitors” (Bioorg Med Chem, 2020):
# Tests used:
# [1] = Cytotoxicity against HCV genotype 1b NS5A infected human HuH7 cells assessed as reduction in cell viability measured after 72 hrs by CellTiter-Glo assay; conditions: HuH7 cells infected with HCV genotype 1b NS5A
# [2] = biological target: T1, Nonstructural protein 5A (Hepatitis C virus) (UniProt Q5L478); assay: Potency index, ratio of AV-4025 IC50 to test compound IC50 for inhibition of HCV genotype 3a NS5A infected in Huh7 cells assessed as reduction in viral replication incubated 3 days and measured by bright Glo-luciferase reporter gene assay; assay type: cell-based; conditions: Hepatitis C virus subtype 3a; time 3.0 day
# T1 sequence (whole entry): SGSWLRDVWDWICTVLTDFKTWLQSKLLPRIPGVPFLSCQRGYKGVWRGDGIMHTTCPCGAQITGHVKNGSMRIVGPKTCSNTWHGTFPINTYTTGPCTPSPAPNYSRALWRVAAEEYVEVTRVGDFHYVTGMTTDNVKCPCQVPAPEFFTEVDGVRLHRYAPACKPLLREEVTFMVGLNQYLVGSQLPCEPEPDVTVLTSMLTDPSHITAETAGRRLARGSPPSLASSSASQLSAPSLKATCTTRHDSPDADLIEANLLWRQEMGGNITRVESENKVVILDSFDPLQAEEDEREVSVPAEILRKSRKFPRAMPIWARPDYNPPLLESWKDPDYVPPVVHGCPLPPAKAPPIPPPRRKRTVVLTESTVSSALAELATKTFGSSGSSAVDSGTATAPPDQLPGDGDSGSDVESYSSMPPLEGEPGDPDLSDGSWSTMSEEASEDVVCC
# [3] = Half life in Sprague-Dawley rat at 2 mg/kg, iv measured after 24 hrs by LC-MS/MS analysis; assay type: ADME, organism-based; conditions: in vivo
# Method in brief: (§1)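 Male Sprague-Dawley rats (8–10 weeks), jugular-vein catheterized and fasted 12 h with water available. Intravenous dose of 2 mg/kg given in 10% DMSO/10% Solutol/80% 0.05 M N-methylglucamine. Blood taken into EDTA at 5, 15, 30 min and 1, 2, 4, 8 and 24 h. Plasma precipitated with acetonitrile plus tolbutamide internal standard, then analysed by LC-MS/MS.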
# [4] = MRTlast in Sprague-Dawley rat at 10 mg/kg, po measured after 24 hrs by LC-MS/MS analysis; assay type: ADME, organism-based; conditions: in vivo
# Method in brief: (§2)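 Male Sprague-Dawley rats (8–10 weeks), jugular-vein catheterized and fasted 12 h with water available. Oral dose of 10 mg/kg given in 0.5% methyl cellulose. Blood taken into EDTA at 15, 30 min and 1, 2, 4, 8 and 24 h. Plasma protein-precipitated with acetonitrile containing tolbutamide internal standard, held at −20 °C for 15 min, centrifuged, then analysed by LC-MS/MS.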
# [5] = MRTlast in Sprague-Dawley rat at 2 mg/kg, iv measured after 24 hrs by LC-MS/MS analysis; assay type: ADME, organism-based; conditions: in vivo
# Method in brief: as §1
# [6] = AUC (0 to infinity) in Sprague-Dawley rat at 2 mg/kg, iv measured after 24 hrs by LC-MS/MS analysis; assay type: ADME, organism-based; set-up: route intravenous, dose 2 mg/kg, time 24 hrs; conditions: in vivo
# Method in brief: as §1
# [7] = Cmax in Sprague-Dawley rat at 10 mg/kg, po measured after 24 hrs by LC-MS/MS analysis; assay type: ADME, organism-based; set-up: route oral, time 24 hrs, dose 10 mg/kg; conditions: in vivo
# Method in brief: as §2
# [8] = Cmax in Sprague-Dawley rat at 2 mg/kg, iv measured after 24 hrs by LC-MS/MS analysis; assay type: ADME, organism-based; set-up: route intravenous, dose 2 mg/kg, time 24 hrs; conditions: in vivo
# Method in brief: as §1
# [9] = AUClast in Sprague-Dawley rat at 2 mg/kg, iv measured after 24 hrs by LC-MS/MS analysis; assay type: ADME, organism-based; set-up: route intravenous, time 24 hrs, dose 2 mg/kg; conditions: in vivo
# Method in brief: as §1
# [10] = MRT (0 to infinity) in Sprague-Dawley rat at 10 mg/kg, po measured after 24 hrs by LC-MS/MS analysis; assay type: ADME, organism-based; conditions: in vivo
# Method in brief: as §2
# [11] = Half life in Sprague-Dawley rat at 10 mg/kg, po measured after 24 hrs by LC-MS/MS analysis; assay type: ADME, organism-based; conditions: in vivo
# Method in brief: as §2
# [12] = MRT (0 to infinity) in Sprague-Dawley rat at 2 mg/kg, iv measured after 24 hrs by LC-MS/MS analysis; assay type: ADME, organism-based; conditions: in vivo
# Method in brief: as §1
# [13] = Tmax in Sprague-Dawley rat at 2 mg/kg, iv measured after 24 hrs by LC-MS/MS analysis; assay type: ADME, organism-based; conditions: in vivo
# Method in brief: as §1
# [14] = AUC (0 to infinity) in Sprague-Dawley rat at 10 mg/kg, po measured after 24 hrs by LC-MS/MS analysis; assay type: ADME, organism-based; set-up: route oral, time 24 hrs, dose 10 mg/kg; conditions: in vivo
# Method in brief: as §2
# [15] = Tmax in Sprague-Dawley rat at 10 mg/kg, po measured after 24 hrs by LC-MS/MS analysis; assay type: ADME, organism-based; conditions: in vivo
# Method in brief: as §2
# [16] = AUClast in Sprague-Dawley rat at 10 mg/kg, po measured after 24 hrs by LC-MS/MS analysis; assay type: ADME, organism-based; set-up: route oral, dose 10 mg/kg, time 24 hrs; conditions: in vivo
# Method in brief: as §2
# [17] = Oral bioavailability in Sprague-Dawley rat at 10 mg/kg, po measured after 24 hrs by LC-MS/MS analysis; assay type: ADME, organism-based; conditions: in vivo
# Method in brief: as §2
structure (smiles),measurement,setting,value
COC(=O)N[C@H](C(=O)N1CCC[C@H]1c1ncc(-c2ccc(C#CC#Cc3cnc([C@@H]4CCCN4C(=O)[C@H](NC(=O)OC)c4ccccc4)[nH]3)cc2)[nH]1)C(C)C,CC50 at 72 h,[1],> 10 µM
same,Ratio IC50,[2],13
COC(=O)N[C@H](C(=O)N1CCC[C@H]1c1ncc(-c2ccc(C#CC#Cc3cnc([C@@H]4CCCN4C(=O)[C@H](NC(=O)OC)c4ccccc4)[nH]3)c(-c3cccc(-c4ccccc4)c3)c2)[nH]1)C(C)C,CC50 at 72 h,[1],> 10 µM
COC(=O)N[C@H](C(=O)N1CCC[C@H]1c1ncc(-c2ccc(C#CC#Cc3cnc([C@@H]4CCCN4C(=O)[C@H](NC(=O)OC)c4ccccc4)[nH]3)c(-c3ccc(C(C)(C)C)cc3)c2)[nH]1)C(C)C,CC50 at 72 h,[1],> 10 µM
COC(=O)N[C@H](C(=O)N1CCC[C@H]1c1ncc(C#CC#Cc2ccc(-c3cnc([C@@H]4CCCN4C(=O)[C@@H](NC(=O)OC)C(C)C)[nH]3)cc2-c2cccc(-c3ccccc3)c2)[nH]1)C(C)C,CC50 at 72 h,[1],> 10 µM
COC(=O)N[C@H](C(=O)N1CCC[C@H]1c1ncc(-c2cc(C)c(C#CC#Cc3cnc([C@@H]4CCCN4C(=O)[C@H](NC(=O)OC)c4ccccc4)[nH]3)c(-c3ccccc3)c2)[nH]1)C(C)C,CC50 at 72 h,[1],> 10 µM
COC(=O)N[C@H](C(=O)N1CCC[C@H]1c1ncc(C#CC#Cc2ccc(-c3cnc([C@@H]4CCCN4C(=O)[C@@H](NC(=O)OC)C(C)C)[nH]3)cc2-c2ccccc2)[nH]1)C(C)C,CC50 at 72 h,[1],> 10 µM
COC(=O)N[C@H](C(=O)N1CCC[C@H]1c1ncc(-c2ccc(C#CC#Cc3cnc([C@@H]4CCCN4C(=O)[C@H](NC(=O)OC)c4ccccc4)[nH]3)c(N3CCN(C)CC3)c2)[nH]1)C(C)C,CC50 at 72 h,[1],> 10 µM
COC(=O)N[C@H](C(=O)N1CCC[C@H]1c1ncc(C#CC#Cc2c(C)cc(-c3cnc([C@@H]4CCCN4C(=O)[C@@H](NC(=O)OC)C(C)C)[nH]3)cc2-c2ccccc2)[nH]1)C(C)C,CC50 at 72 h,[1],> 10 µM
COC(=O)N[C@H](C(=O)N1CCC[C@H]1c1ncc(-c2ccc(C#CC#Cc3cnc([C@@H]4CCCN4C(=O)[C@@H](NC(=O)OC)C(C)C)[nH]3)cc2)[nH]1)c1ccccc1,CC50 at 72 h,[1],> 10 µM
COC(=O)N[C@H](C(=O)N1CCC[C@H]1c1ncc(-c2ccc(C#CC#Cc3cnc([C@@H]4CCCN4C(=O)[C@H](NC(=O)OC)c4ccccc4)[nH]3)c(-c3cccc(F)c3F)c2)[nH]1)C(C)C,half-life,[3],276 min
same,MRT last at 24 h,[4],84 min
same,MRT last at 24 h,[5],4.2 h
same,AUC(0-inf),[6],285 ng·h/mL
same,Cmax,"[7]; Sprague-Dawley, read-out: Cmax",38.3 ng/mL
same,Cmax,[8],114 ng/mL
same,AUC(0-t) at 24 h,[9],279 ng·h/mL
same,MRT inf,[10],90 min
same,half-life,[11]; Sprague-Dawley,36 min
same,MRT inf,[12],4.7 h
same,Tmax,[13],4.98 min
same,AUC(0-inf),[14]; Sprague-Dawley,61.7 ng·h/mL
same,Tmax,"[15]; Sprague-Dawley, read-out: Tmax",1 h
same,AUC(0-t) at 24 h,[16],58.7 ng·h/mL
same,bioavailability,[17],4.3%
COC(=O)N[C@H](C(=O)N1CCC[C@H]1c1ncc(-c2cc(F)c(C#CC#Cc3cnc([C@@H]4CCCN4C(=O)[C@H](NC(=O)OC)c4ccccc4)[nH]3)c(-c3ccccc3)c2)[nH]1)C(C)C,CC50 at 72 h,[1],> 10 µM
COC(=O)N[C@H](C(=O)N1CCC[C@H]1c1ncc(-c2ccc(C#CC#Cc3cnc([C@@H]4CCCN4C(=O)[C@H](NC(=O)OC)c4ccccc4)[nH]3)c(-c3ccc(-c4ccccc4)cc3)c2)[nH]1)C(C)C,CC50 at 72 h,[1],> 10 µM
COC(=O)N[C@H](C(=O)N1CCC[C@H]1c1ncc(-c2ccc(C#CC#Cc3cnc([C@@H]4CCCN4C(=O)[C@H](NC(=O)OC)c4ccccc4)[nH]3)c(-c3cccc(F)c3F)c2)[nH]1)C(C)C.Cl.Cl,half-life,[3],192 min
same,MRT last at 24 h,[4],18 min
same,MRT last at 24 h,[5],3.2 h
same,AUC(0-inf),[6],2730 ng·h/mL
same,Cmax,[7]; 24 h,15.2 ng/mL
same,Cmax,[8],1160 ng/mL
same,AUC(0-t) at 24 h,[9],2720 ng·h/mL
same,CC50 at 72 h,[1],> 10 µM
same,MRT inf,[10],24 min
same,t1/2,"[11]; 10 mg/kg, 24 h",2.5 h
same,MRT inf,[12],3.3 h
same,Tmax,[13],4.98 min
same,AUC,[14]; 24 h,328.7 ng·h/mL
same,Tmax,"[15]; 10 mg/kg, 24 h",0.7 h
same,AUC(0-t) at 24 h,[16],271 ng·h/mL
same,bioavailability,[17],2.4%
